hERG protect – hERG (human) protection from proarrhythmic block; AID 1511; CHO-hERG, FluxOR thallium flux, dofetilide IC70 present; activation (rescue from dofetilide block), less the hit threshold, % at 10 µM; 310,000 compounds, 0.51% hits; Q12809;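 active = activation above the mean of controls blocked by dofetilide plus 5 SD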;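 also: thallium influx through hERG after potassium depolarization seen as dye fluorescence rise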
KCNQ1 pot – potentiators or activators of human KCNQ1 potassium channel; CHO-K1 KCNQ1, thallium flux FluxOR fluorescence; hits give high values; 310,000 compounds, 0.35% hits; P51787; B-score at 10 µM;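 active = fluorescence ratio B-score, a plate-corrected score, at least three library SD, with initial intensity B-score within 5 SD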
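Doses: Single concentration per compound, DMSO matched to controls | Test system: KCNQ1-transfected CHO-K1 cells | Timing: 90 min dye loading and 20 min compound exposure, both at room temperature | Measured by: Kinetic FluxOR thallium fluorescence, 10-s 1-Hz baseline, 110-s post-stimulus read | Medium: Assay buffer with matched DMSO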
KCNK3 block – human KCNK3 channel inhibition, primary screen; O14649; CHO-KCNK3 thallium flux, FluxOR fluorescence; hits give low values; 340,000 compounds, 0.84% hits; AID 602410; B-score at 10 µM;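 active = B-score under library mean minus 4 SD, starting fluorescence ratio at most library mean plus 5 SD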;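 also: more negative B-score means stronger inhibition of thallium flux through KCNK3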
Kir21 block – Kir2.1 (mouse) channel inhibition; P35561; HEK293-Kir2.1, FluxOR thallium flux fluorescence; hits give low values; 310,000 compounds, 0.85% hits; AID 1672; B-score at 10 µM;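 active = fluorescence ratio B-score at or below minus 3 SD of library scores, with starting-brightness B-score within 2 SD, cut at about -4.2 in these data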;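 also: channel flux triggered by added potassium and thallium sulfate stimulus; B-score of peak minus minimum fluorescence over baseline after thallium stimulus; more negative B-score means stronger Kir2.1 block with less thallium influx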
KCNK9 inh – inhibitors of human KCNK9 two-pore domain potassium channel; Q9NPC2; HEK293 KCNK9, FluxOR thallium flux fluorescence; hits give low values; B-score at 10 µM; 310,000 compounds, 1.2% hits;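 active = ratio B-score over 3 SD below the library mean, with starting fluorescence within 5 SD of its mean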;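 also: negative B-score means less thallium flux so channel inhibition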
Target sequence (Q9NPC2 whole entry, looked up, the tested form may be a part): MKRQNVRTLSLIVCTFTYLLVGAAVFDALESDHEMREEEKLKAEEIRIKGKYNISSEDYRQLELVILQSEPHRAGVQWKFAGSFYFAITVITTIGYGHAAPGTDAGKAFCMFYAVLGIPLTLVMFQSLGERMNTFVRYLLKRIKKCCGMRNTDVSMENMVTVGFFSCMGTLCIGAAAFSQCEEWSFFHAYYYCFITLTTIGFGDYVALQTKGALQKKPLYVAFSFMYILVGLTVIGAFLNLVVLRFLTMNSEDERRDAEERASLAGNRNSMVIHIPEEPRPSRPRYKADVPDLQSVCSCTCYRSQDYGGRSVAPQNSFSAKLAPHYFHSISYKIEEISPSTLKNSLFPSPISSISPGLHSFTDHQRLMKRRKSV
KCNQ1 inh – blocks the human KCNQ1 potassium channel. P51787. CHO-K1 KCNQ1, FluxOR thallium flux fluorescence; hits give high values. B-score at 10 µM. 310,000 compounds, 1.3% hits. AID 2642;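 active = compounds whose thallium flux B-score, printed positive for inhibition, exceeds three library SD while starting fluorescence stays within three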;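 also: channel opened by potassium depolarization with thallium stimulus after 20 min compound exposure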
Starred values were filed as active, the others as inactive; i = inactive; . = no result given. In the library only some 3.7% were active in any assay of this set; here they are far more common.

SMILES	hERG protect	KCNQ1 pot	KCNK3 block	Kir21 block	KCNK9 inh	KCNQ1 inh
c1cc2ccc3ccc(CN4CCOCC4)c4ccc(c1)c2c34	-7.8	i	i	0.31	i	i
Cc1c(C(=O)Nc2ccc(Cl)cc2)c2ccccn2c1C(=O)c1ccc(F)cc1	-7.5	i	i	-3.01	i	i
COc1ccccc1CNC(=S)Nc1ccc(F)cc1	-1.9	i	i	-4.67*	i	i
O=C(Nc1ccc(S(=O)(=O)N2CCOCC2)cc1)c1ccc(Cl)c([N+](=O)[O-])c1	.	.	i	.	.	.
COc1ccc(OC)c(C(c2nnnn2C2CCCC2)N2CCN(c3ccccc3F)CC2)c1 (centres undefined)	-7.0	i	i	0.38	-8.91*	i
O=C(NNc1c2ccccc2nc2ccccc12)C12CC3CC(CC(C3)C1)C2	-0.4	i	i	1.01	i	i
CCn1nc(C(=O)Nc2ccccc2C)c(Cl)c1Cl	-6.6	i	i	0.53	i	i
COC(=O)CN(c1nc(C)c(Br)c(OC)n1)S(=O)(=O)c1ccccc1	-9.0	i	i	-5.45*	i	i
N#C/C(=C/c1ccc(N2CCOCC2)o1)C(=O)NC1CCCCC1	-23.7	i	i	-5.76	i	7*
Cc1ccc(Cn2c(O)c(N=NC(=S)Nc3ccccc3F)c3ccccc32)cc1	17.8*	i	i	0.56	i	i
COc1cccc(OC)c1C(=O)NC(=S)N1CCN(c2ccc(C(F)(F)F)cc2[N+](=O)[O-])CC1	11.4*	i	i	0.31	i	i
CCC(=O)Nc1ccccc1C(=O)C(=O)Nc1ccccc1	-4.6	i	i	0.16	i	i
CC(Sc1nc2ccccc2s1)C(=O)N(C)Cc1ccccc1 (centres undefined)	-7.1	i	i	-4.21*	i	i
O=C(Cn1ccc(NC(=O)OCc2ccccc2)nc1=O)NCCc1ccccn1	.	.	i	.	.	.
CCc1nccn1S(=O)(=O)c1ccc2ccc(C)cc2c1	26.9*	28*	i	-1.21	i	i
CCn1c(CNc2ccc(Cl)cc2)nnc1SCc1ccc(Cl)cc1	-7.2	i	i	-4.99*	i	i
O=C(NCCOc1ccccc1F)C1CCC(=O)N(CC2CCCCC2)C1 (centres undefined)	-16.5	i	i	-1.31	i	i
Cn1ccsc1=NC(=O)c1cccc(C#N)c1	-9.6	i	i	1.06	i	i
CC(Sc1n[nH]c(N)n1)C(=O)NC1CCCCC1C (centres undefined)	-8.0	8*	i	1.79	i	i
Cc1cccc(NC(=O)c2cccc(NC(=O)Cc3cccs3)c2)c1	-8.8	i	i	0	-6.9*	i
COc1ccccc1NS(=O)(=O)c1ccc(O)c(C(N)=O)c1	2.2	i	i	-4.22*	i	i
O=S(=O)(c1ccc2nc(Nc3ccccc3)ccc2c1)N1CCCCC1	-15.5	i	i	-1	i	i
S=C(N/N=C/c1ccc(Cl)cc1)N1CCOCC1	8.6*	i	i	0	i	i
CCOc1ccc(NC(=O)CN(C)S(=O)(=O)c2ccc3c(c2)CCC(=O)N3)cc1	-10.5	i	i	2.83	i	i
CC1CCN(CCOc2ccc(OCc3ccccc3)cc2)CC1	-12.4	i	i	-7.09*	i	i
SMILES	hERG protect	KCNQ1 pot	KCNK3 block	Kir21 block	KCNK9 inh	KCNQ1 inh
O=C(NCc1ccncc1)C(=O)N/N=C/c1ccc(OCc2ccccc2)cc1	-8.6	i	i	1.08	i	i
Cc1noc(C)c1COC(=O)C1(c2cccc(F)c2)CCCC1	-11.1	i	i	-4.34*	i	i
C=CCn1c(CSc2nc3ccccc3s2)nnc1SCC(=O)NCc1ccccc1	-6.2	i	i	-5.22*	i	i
Cc1cccc(C(=O)NNC(=S)NC(=O)c2ccccc2)c1	-1.3	23*	i	1.33	i	i
Cc1ccc(S(=O)(=O)Nc2cc(Cl)c(O)cc2C)cc1	-14.7	i	i	-5.58*	i	i
CN(C)CC1CCCCC1OC(=O)c1ccc(Cl)cc1 (centres undefined)	-9.9	i	i	0.54	i	i
Cc1csc(NC(=S)NC(=O)c2ccccc2)n1	4.7*	i	i	1.43	i	i
CCCCCCC(=O)NNC(=O)c1c(O)c2ccccc2n(CCC)c1=O	-4.6	i	i	-1.46	i	i
Cc1cc(C(C#N)c2ccc(Cl)cc2)c(Cl)cc1NC(=O)c1cc(I)cc(I)c1O (centres undefined)	-26.2	8*	i	-0.73	i	i
CCc1nnc(NC(=O)/C=C/c2cccs2)s1	-5.6	i	i	-1.18	i	i
CN(C(=O)C1CCC(=O)N(Cc2ccccc2F)C1)C1CCOCC1 (centres undefined)	-10.2	i	i	-0.62	i	i
O=C(O)c1ccc(Cl)cc1Nc1nc2cc(Cl)ccc2o1	5.6*	i	i	0.75	i	i
O=C(O)c1ccc(S(=O)(=O)N2CCCc3ccccc32)cc1	-2.6	i	i	0.05	i	i
CCCC(C)C(=O)OCC(=O)NCc1ccc(OC)c(OC)c1 (centres undefined)	-3.5	i	i	1.21	i	i
COc1cc(NCc2ccccc2O)c2ncccc2c1	-2.0	i	i	-0.61	i	i
COc1cccc(-c2cc(C(=O)Nc3ccc([N+](=O)[O-])cn3)c3ccccc3n2)c1	-19.3	i	i	-0.16	-7.79*	i
c1cncc(CNc2nc(-c3cccnc3)nc3ccccc23)c1	-13.9	i	i	-1.28	i	i
O=C(COC(=O)c1cccc(S(=O)(=O)NCc2ccccc2)c1)c1ccccc1	-7.6	i	i	0.04	i	i
Cc1cccc(CCNCc2c(C(=O)O)c(C)n(-c3ccccc3)c2C)c1	-2.5	i	i	0.54	i	i
COc1ccc(C2=NN(C(=O)c3ccccc3)C(c3ccc(OC)c(OC)c3)C2)cc1OC (centres undefined)	-6.7	i	i	-0.46	i	i
O=C(N/N=C/c1cc(Cl)cc(Cl)c1O)c1ccncc1	-11.6	i	i	-6.02	i	7*
COc1ccc(/C=C/C(=O)c2ccc3c(c2)OCO3)c(OC)c1	-5.0	i	i	-1.15	i	i
O=C(Nc1ccncc1)c1ccc(Cl)c(S(=O)(=O)N2CCCCC2)c1	-15.1	i	i	-1.46	i	i

Bioassay records (PubChem)
